This note sets out measurements from PMC2921666 (Genes & cancer, 2010).

Assay [1] concerns the target recombinant V617F mutant JAK2 (aa 532-1132) (Homo sapiens, UniProt O60674, V617F). The experiment in a line: Radiometric kinase assay, recombinant V617F mutant JAK2. It is filed as biochemical. The note with it: read-out: IC50, kinase activity of mutant JAK2 (V617F); JAK2-V617F aa 532-1132, GST-Abltide substrate, 20 μM ATP.
The test system of assay [2] is JAK2 phosphorylation in Ba/F3:JAK2V617F cells. The experiment in a line: JAK2 phosphorylation in IL-3-stimulated Ba/F3:JAK2V617F cells. In kind it is cell-based, mouse. Conditions: 2 hours, with recombinant IL-3. In a few lines: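 Mid-log-phase Ba/F3:JAK2V617F cells were treated 2 h with the test compound at the indicated concentrations, including 1 h with 5 ng/mL recombinant mouse IL-3. Washed cells were lysed in detergent buffer. 50 µg of clarified lysate was run on SDS-PAGE and immunoblotted with anti-phospho-JAK2 (Tyr1007/1008). Blots were stripped and reprobed for total JAK2.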

The next assay relates to Ba/F3:JAK2V617F cells. The experiment in a line: Growth inhibition, Ba/F3:JAK2V617F cells. Conditions: 72 hours. In kind it is cell-based, mouse. In a few lines: (§1)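 Cells grown 72 h with varying concentrations of test compound. Media: Ba/F3:JAK2V617F in RPMI 1640 with 10% FBS plus 1% WEHI-3B conditioned medium (IL-3 source); 32D:p210T315I in IMDM with 10% FBS; K562 in RPMI 1640 with 10% FBS; HEL and SET-2 in RPMI 1640 with 20% and 10% heat-inactivated FBS. Viability by Trypan blue exclusion; GI50 from percent viable cells plotted against drug concentration.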

A further assay has as its system HEL cells. The experiment in a line: Growth inhibition, HEL cells. Conditions: 72 hours. It is filed as cell-based, human. Put shortly:
as §1

The subject of the next assay is SET2 cells. The experiment in a line: Growth inhibition, SET-2 cells. In kind it is cell-based, human. Conditions: SET2 cells (hemizygous V617F), 72 hours. Put shortly: as §1
The subject of assay [3] is STAT-5 phosphorylation in 32D:p210T315I cells. The experiment in a line: STAT-5 phosphorylation in 32D:p210T315I cells. It is filed as cell-based, murine. Conditions: 2 hours. Put shortly:
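Exponentially growing 32D:p210T315I cells, kept in IMDM with 10% FBS, were given the test compound at the indicated concentrations for 2 h. They were then PBS-washed and lysed in detergent buffer. 50 µg of clarified lysate underwent SDS-PAGE and Western blotting for phospho-STAT-5.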

For another assay, the system named is K562 cells. The experiment in a line: Growth inhibition, K562 cells. It is filed as cell-based. Conditions: Homo sapiens, K562, 72 h. In a few lines:
as §1

The test system of the next assay is 32D:p210T315I cells. The experiment in a line: Growth inhibition, 32D:p210T315I cells. It is filed as cell-based, murine. The note with it: Mus musculus, 72 h. Put shortly: as §1

The structures appear in SMILES notation.

Broadly, the IC50 is the point on the concentration scale where inhibition reaches its midpoint. As a reminder, the GI50 is the concentration that inhibits growth by half. Read a low GI50 as greater sensitivity of the cells.

Chain of recombinant V617F mutant JAK2 (aa 532-1132) (O60674 532-1132 V617F): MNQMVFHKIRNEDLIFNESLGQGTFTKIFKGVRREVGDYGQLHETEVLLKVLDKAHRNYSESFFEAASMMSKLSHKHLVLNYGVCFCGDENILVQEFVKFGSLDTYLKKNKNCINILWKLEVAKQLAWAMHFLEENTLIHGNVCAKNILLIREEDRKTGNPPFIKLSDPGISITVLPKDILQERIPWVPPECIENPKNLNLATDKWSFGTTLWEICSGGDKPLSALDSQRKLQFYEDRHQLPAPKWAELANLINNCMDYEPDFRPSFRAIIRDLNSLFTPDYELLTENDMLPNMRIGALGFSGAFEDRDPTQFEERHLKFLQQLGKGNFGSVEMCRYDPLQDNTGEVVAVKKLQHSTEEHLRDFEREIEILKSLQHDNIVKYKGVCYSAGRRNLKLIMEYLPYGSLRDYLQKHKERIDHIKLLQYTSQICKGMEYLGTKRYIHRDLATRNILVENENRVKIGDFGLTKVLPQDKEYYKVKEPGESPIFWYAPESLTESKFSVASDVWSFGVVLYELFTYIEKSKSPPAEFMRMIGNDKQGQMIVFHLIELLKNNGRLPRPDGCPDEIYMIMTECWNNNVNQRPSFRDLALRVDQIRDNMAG

On to `N#C/C(=C/c1ccc(O)c(O)c1)C(=O)NCc1ccccc1` [AG490], for which, in assay [1], the IC50 was 33.1 µM. Also, the “inhibition of JAK2 phosphorylation in cells” value in assay [2] is on record as “did not inhibit JAK2 phosphorylation”. Besides, the GI50 is 1 µM in the assay with Ba/F3:JAK2V617F cells, above 20 µM in the assay with HEL cells and above 20 µM with SET2 cells.

Take `Cc1ccc(NC(=O)c2ccc(CN3CCN(C)CC3)cc2)cc1Nc1nccc(-c2cccnc2)n1` [imatinib]: in assay [3], the “inhibition of STAT-5 phosphorylation” value was “failed to do so”. Also, the GI50 in the assay on K562 cells fell in the range of 0.1 to 0.2 µM; in the assay on 32D:p210T315I cells, 20 to 30 µM.
